A selection: hits, their analogues and other compounds. The true share with any hit is near 3%.
rRNA inh HTS: reduced GFP signal of wild-type E. coli, primary screen, bacterial rRNA inhibitor project, GFP/RFP fluorescence, OD600, single point; AID 720706, 2013; GFP signal change (wild-type ribosome), % (concentration not given with the values); E. coli WT GFP vs humanized-ribosome RFP mutants, 24 h; active compounds read low; DMSO median 0, no signal -100; hit rate 1.6% among 350,000;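 active means significant combined selectivity score with lowered wild-type GFP, culture density cut under 30%, mutant RFP and density less affected; inactive means any of these conditions unmet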
PGC1a acetyl inh: inhibitors of PGC1a acetylation signal, primary screen, cell-based, U2OS, AlphaScreen, inhibitor mode. AlphaScreen anti-acetyl-lysine; with virally co-expressed GCN5 acetyltransferase. inhibition, % at 15.6 µM. hit rate 0.17% among 350,000. AID 651687, 2012;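 active means every replicate shows inhibition of at least 40%; inconclusive means mean inhibition at least 40% but some replicate below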
SIRT5 inh: SIRT5 desuccinylase inhibitors, primary screen, biochemical, fluorescence imaging, single point, set 5 | NAD-dependent protein deacylase sirtuin-5, mitochondrial (Homo sapiens), Q9NXA8 | Purified SirT5, succinyl-peptide AMC, trypsin-coupled fluorescence | inhibition, % at 15 µM | hit rate 1.1% among 330,000; in the data active means inhibition above about 15%; inconclusive means no clear call, values can overlap the other calls
Target sequence (Q9NXA8 whole entry, looked up): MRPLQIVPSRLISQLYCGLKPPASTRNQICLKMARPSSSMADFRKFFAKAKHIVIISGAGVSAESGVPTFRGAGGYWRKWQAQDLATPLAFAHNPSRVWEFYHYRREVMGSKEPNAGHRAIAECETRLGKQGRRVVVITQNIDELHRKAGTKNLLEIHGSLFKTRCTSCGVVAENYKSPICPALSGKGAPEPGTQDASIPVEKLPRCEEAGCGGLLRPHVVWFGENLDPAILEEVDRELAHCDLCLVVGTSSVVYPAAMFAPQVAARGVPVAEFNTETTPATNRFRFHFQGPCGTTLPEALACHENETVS
S100A4 inh HTS: inhibitors of S100A4-myosin IIA peptide binding, primary screen, biochemical, fluorescence polarization, TAMRA-MyoIIA peptide. Protein S100-A4 (Homo sapiens), P26447. inhibition, % at 10.7 µM. hit rate 0.14% among 360,000;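 active means mean inhibition of at least 70% across replicates, with every replicate also reaching that level; inconclusive means mean inhibition reaches 70% but some replicates fall short; inactive means mean inhibition below 70%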
Target sequence (P26447 whole entry, looked up): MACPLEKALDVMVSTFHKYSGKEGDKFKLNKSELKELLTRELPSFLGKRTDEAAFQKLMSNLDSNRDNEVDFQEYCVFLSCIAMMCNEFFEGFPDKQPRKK
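System – human S100A4 monomer protein, biochemical binding assay · Buffer or medium – Calcium-containing HEPES buffer, pH 7.2 · Timing – 5 min between mix addition and reading · Also added – TAMRA-labelled myosin IIA heavy-chain peptide probe, 5 nM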
Statin myotox sup: suppressors of statin myotoxicity in C2C12 myotubes, primary screen, cell-based, single point, plate reader | C2C12 myotubes + simvastatin, ATP luminescence, 48 h; scaled: DMSO 0, geranylgeraniol control 100 | rescue of ATP level, % at 7.49 µM | hit rate 0.78% among 330,000 | AID 602340, 2012;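 active means mean ATP rescue above about 67%, or every replicate alone reaching that limit, limit read from the data, passing the limit was not always enough; inconclusive means no clear call, values can overlap the other calls; inactive means mean under the limit and some replicate under it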;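 further: myotubes were challenged with 10 µM simvastatin during compound exposure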
Cneo AK release: Cryptococcus neoformans cell lysis inducers, primary screen, AK release luminescence, single concentration; C. neoformans lysis, adenylate kinase release luminescence, 4 h; normalised: neutral wells 0, clomiphene wells 100; lysis activity, % at 15 µM; hit rate 0.2% among 360,000; AID 651654, 2012;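 active means mean lysis activity across replicates of at least 80%, whatever share of replicates individually reach that level; inactive means mean lysis activity below 80%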
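Material – Cryptococcus neoformans yeast cells · Quantity – 5 × 10^6 yeast cells/mL · Buffer or medium – YPD medium · Compound – single dose · Timing – 4 h static compound exposure, 37 °C, read 1 h post-reagent · Signal – adenylate kinase release luminescence · Read-out basis – lysis from increased AK signal · Benchmarks – Clomiphene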
Numbers stand for hits; 0 = inactive; ? = inconclusive; - = not tested or not shown.

SMILES	rRNA inh HTS	PGC1a acetyl inh	SIRT5 inh	S100A4 inh HTS	Statin myotox sup	Cneo AK release
COc1ccc(-c2ccc3c(c2)[C@H]2[C@H](CCN2S(=O)(=O)c2ccccc2C)[C@H](CO)N3C)cc1	0	0	-	-	0	0
Cc1ccc(-n2c(C)cc(C)c(C#N)c2=O)cc1C	0	-	0	0	-	-
COCC(=O)N1[C@H](CO)[C@@H](c2ccc(-c3ccccc3OC)cc2)C12CN(C(C)=O)C2	0	0	0	0	-	-
COc1ccc(CN(C)C[C@@H]2Oc3c(NC(=O)c4ccc(-c5nccs5)cc4)cccc3C(=O)N([C@@H](C)CO)C[C@H]2C)cc1	-	0	0	0	0	0
C[C@H]1CN([C@@H](C)CO)C(=O)Cc2cc(NS(=O)(=O)c3ccc(Cl)cc3)ccc2O[C@@H]1CN(C)CC1CCCCC1	0	0	-	-	112.4	-
C[C@@H]1CN([C@@H](C)CO)C(=O)c2cccc(NC(=O)Nc3ccc(F)cc3)c2O[C@@H]1CN(C)Cc1ccccc1	0	0	0	0	0	0
C[C@H]1CN([C@@H](C)CO)C(=O)c2cc(C#CC3CCCCC3)cnc2O[C@H]1CN(C)C(=O)Nc1ccccc1	0	0	0	0	0	0
COc1ccc(C(=O)Nc2nc3ccc(S(C)(=O)=O)cc3s2)cc1	-	0	-	-	-	0
CCC(=O)Nc1ccc2c(c1)C(=O)N(C)C[C@@H](OC)[C@H](C)CN(CC1CCOCC1)[C@@H](C)CO2	0	0	-	-	0	0
COc1ccc(CNC(=O)C[C@H]2CC[C@H]3[C@@H](COc4ccc(NC(=O)C5CC5)cc4C(=O)N3C)O2)cc1	0	0	0	0	0	91
C[C@@H]1CN([C@H](C)CO)C(=O)c2cccc(NC(=O)Nc3ccccc3)c2O[C@H]1CN(C)Cc1ccc(C(F)(F)F)cc1	0	-	0	0	0	0
COc1ccc(C#Cc2ccc3c(c2)O[C@H](CN(C)C(C)=O)[C@H](C)CN([C@H](C)CO)S3(=O)=O)cc1	0	0	0	0	0	0
O=C(NCC1COc2ccccc2O1)c1ccccc1 (stereo not drawn)	-	0	-	-	-	0
CCC(=O)N1[C@@H]2c3cccc(=O)n3C[C@@H]2[C@@H](CO)[C@@H]1C(=O)N1CCc2ccccc2C1	0	-	0	0	0	0
C[C@H]1CN([C@@H](C)CO)C(=O)c2cccc(NS(C)(=O)=O)c2O[C@H]1CN(C)CC1CC1	0	0	0	0	0	0
Cc1noc(NS(=O)(=O)c2ccc(NC(=O)c3ccc(OC(C)C)cc3)cc2)c1C	-31	-	0	0	-	-
CO[C@@H](CN(C)Cc1cc(F)ccc1F)[C@@H](C)CN(C(=O)Nc1ccc(F)cc1)[C@H](C)CO	0	0	0	0	0	0
C[C@H](CO)N1C[C@H](C)[C@@H](CN(C)C(=O)C2CCC2)Oc2ncc(-c3ccncc3)cc2C1=O	0	0	-	-	0	-
COc1cccc(C(=O)Nc2nc3c(c(=O)[nH]2)CCCC3)c1	-	0	-	-	96	0
C[C@H](CO)N1C[C@H](C)[C@@H](CN(C)Cc2ccc(C(=O)O)cc2)OCCCC[C@H](C)Oc2ccc(N(C)C)cc2C1=O	0	0	-	-	0	-
C[C@@H]1CN([C@H](C)CO)C(=O)c2cccc(N(C)C)c2O[C@@H]1CN(C)C(=O)NC1CCCCC1	0	0	27	0	0	0
Cc1ccc(S(=O)(=O)NC(CC(C)C)C(=O)NCC(c2ccco2)N2CCCCC2)cc1 (stereo not drawn)	0	0	0	0	0	0
O=C(Nc1ccc(Oc2cccc(C(F)(F)F)c2)nc1)c1ccccc1	0	-	0	0	0	0
Cc1cccc(OCC(O)CNC(=O)c2ccccc2C(=O)O)c1 (stereo not drawn)	-	0	-	-	0	0
CCC(=O)N1[C@H](CO)[C@@H](c2ccccc2)C12CN(CCC(F)(F)F)C2	0	0	15	0	-	-
SMILES	rRNA inh HTS	PGC1a acetyl inh	SIRT5 inh	S100A4 inh HTS	Statin myotox sup	Cneo AK release
Cc1nc(S(=O)(=O)NC2CCCCC2)c(C#N)c(C)c1Cl	-	0	-	-	-	0
CCN(CC)CC(C)(C)C(=O)/C=C/c1ccc(/C=C/C(=O)C(C)(C)CN(CC)CC)cc1	-14.2	-	0	0	-	-
C[C@H](CO)N1C[C@H](C)[C@H](CN(C)S(=O)(=O)c2ccc(F)cc2)Oc2ncc(C#Cc3ccc(F)cc3)cc2C1=O	0	0	-	-	0	-
COc1cc2c(cc1OC)C(c1ccc(Cl)cc1)CC(=O)N2 (stereo not drawn)	0	0	17	0	0	0
COc1ccc(CSC2=C(C#N)C(=O)NC3(CCCCC3)S2)cc1	-28.1	0	-	0	0	0
CCCNC(=O)N1CC2(C1)[C@H](c1ccccc1)[C@H](CO)N2Cc1cccc(F)c1	0	0	24	0	-	-
CCOC(=O)c1sc(N2C(=O)C(O)=C(C(=O)c3ccco3)C2c2ccc([N+](=O)[O-])cc2)nc1C (stereo not drawn)	-18	-	0	0	0	0
COc1ccccc1NC(=S)NC1CC2CCC1C2 (stereo not drawn)	0	0	-	0	126.3	0
Cc1oc(-c2cccs2)nc1CN1CCC(CO)(CCOc2ccccc2)CC1	0	-	0	0	-	-
C[C@H](CO)N1C[C@H](C)[C@@H](CN(C)C(=O)Nc2cccc3ccccc23)Oc2c(cccc2N(C)C)C1=O	0	0	0	0	0	83
COc1ccc(C2CC(C(F)(F)F)n3nc(C(=O)NCCN4CCOCC4)cc3N2)cc1 (stereo not drawn)	-	0	-	-	90	0
Cc1ccc(N(C(=O)Nc2ccccc2)C2=NCCC2)cc1	0	0	0	0	-	0
CC(C)(C)S(=O)N1Cc2cc(=O)n(Cc3ccccc3)c(CCO)c2[C@H]1CCO (stereo partly drawn)	0	-	26	0	0	0
COc1cccc(-c2ccc([C@@H]3[C@@H](C#N)N(C(=O)Cc4ccccc4)[C@@H]3CO)cc2)c1	0	0	0	0	0	0
C[C@@H]1CN([C@H](C)CO)S(=O)(=O)c2ccc(/C=C/c3ccccc3)cc2O[C@@H]1CN(C)C(=O)NC1CCCC1	0	0	21	0	?	0
COc1ccccc1C(=O)N/C(=C\c1ccc(Br)cc1)C(=O)N1CCCC1	-40	0	0	0	-	0
CCS(=O)(=O)NCC[C@@H]1CC[C@H](NS(=O)(=O)c2cccc(Cl)c2)[C@H](CO)O1	0	0	0	0	0	0
C[C@H]1CN([C@@H](C)CO)S(=O)(=O)c2ccc(-c3cccc(C(=O)N(C)C)c3)cc2O[C@H]1CN(C)Cc1ccc2c(c1)OCO2	0	0	0	0	0	0
C[C@@H]1CCCCO[C@H](CN(C)C(=O)Nc2ccc(C(F)(F)F)cc2)[C@H](C)CN([C@@H](C)CO)C(=O)c2cc(NC(=O)Nc3ccc4c(c3)OCO4)ccc2O1	0	0	15	0	0	0

Screening results deposited in PubChem BioAssay by Broad Institute.
